In ChEMBL document CHEMBL2150869, “Superpotent [Dmt¹] dermorphin tetrapeptides containing the 4-aminotetrahydro-2-benzazepin-3-one scaffold with mixed μ/δ opioid receptor agonistic properties” (J Med Chem, 2011):
Active and inactive are the calls of the source. The rule behind the calls is not given here. Where a SMILES comes first, the peptide text is derived from it. [ ]: non-standard residue; d: D form. Dmt = Cc1cc(O)cc(C)c1C[C@H](N)C(=O)O; dNMeA = CN[C@H](C)C(=O)O; Sar = CNCC(=O)O

Columns and labels:
Mu-type opioid receptor [1] = molecular target: T1, Mu-type opioid receptor (Homo sapiens, UniProt P35372); assay: Agonist activity at human MOR expressed in HEK293 cells assessed as stimulation of ERK1/2 phosphorylation at […] after 2 mins by Western blotting; assay type: functional, cell-based
T1 sequence (P35372 whole entry): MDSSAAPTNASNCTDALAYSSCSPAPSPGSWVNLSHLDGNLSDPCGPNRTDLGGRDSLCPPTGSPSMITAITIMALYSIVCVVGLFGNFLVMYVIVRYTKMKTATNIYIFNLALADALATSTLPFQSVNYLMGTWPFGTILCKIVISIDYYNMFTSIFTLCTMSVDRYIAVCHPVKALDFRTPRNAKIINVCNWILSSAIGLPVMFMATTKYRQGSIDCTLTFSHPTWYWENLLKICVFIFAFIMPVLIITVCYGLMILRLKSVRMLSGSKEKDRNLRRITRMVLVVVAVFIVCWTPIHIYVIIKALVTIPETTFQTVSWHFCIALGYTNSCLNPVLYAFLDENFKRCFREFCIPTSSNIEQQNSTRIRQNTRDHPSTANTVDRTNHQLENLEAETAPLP
Summary of the method: (§1)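 HEK293 cells stably expressing the μ- or δ-opioid receptor, serum-starved 16 h, then exposed to ligand at 37 °C for the indicated times. Whole lysates run on 10% SDS-PAGE and immunoblotted for phospho-ERK1/2, with the blot reprobed for total ERK as loading control. Three independent experiments.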

[2] = molecular target: Opioid receptors; mu and delta (Mus musculus) (UniProt P42866+P32300); assay: Agonist activity at MOR/DOR in NMRI mouse frontal cortex or spinal cord networks assessed as reduction in spinal cord network activity by electrophysiology assay relative to gabapentin; assay type: functional, tissue-based; design: scale not given: the % may be the effect or the level left
Opioid receptors; mu and delta (Mus musculus), sequence (P32300 whole entry, looked up): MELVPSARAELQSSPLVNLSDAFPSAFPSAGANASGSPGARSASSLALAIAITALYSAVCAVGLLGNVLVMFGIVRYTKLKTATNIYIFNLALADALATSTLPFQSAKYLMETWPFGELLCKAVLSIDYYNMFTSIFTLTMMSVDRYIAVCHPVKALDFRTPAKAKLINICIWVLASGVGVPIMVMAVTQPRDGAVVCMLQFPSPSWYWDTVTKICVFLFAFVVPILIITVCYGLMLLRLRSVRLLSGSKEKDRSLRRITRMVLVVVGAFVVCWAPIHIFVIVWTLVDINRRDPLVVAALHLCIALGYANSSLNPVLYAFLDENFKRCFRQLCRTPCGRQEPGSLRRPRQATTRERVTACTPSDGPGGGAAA
Opioid receptors; mu and delta (Mus musculus), sequence (P42866 whole entry, looked up): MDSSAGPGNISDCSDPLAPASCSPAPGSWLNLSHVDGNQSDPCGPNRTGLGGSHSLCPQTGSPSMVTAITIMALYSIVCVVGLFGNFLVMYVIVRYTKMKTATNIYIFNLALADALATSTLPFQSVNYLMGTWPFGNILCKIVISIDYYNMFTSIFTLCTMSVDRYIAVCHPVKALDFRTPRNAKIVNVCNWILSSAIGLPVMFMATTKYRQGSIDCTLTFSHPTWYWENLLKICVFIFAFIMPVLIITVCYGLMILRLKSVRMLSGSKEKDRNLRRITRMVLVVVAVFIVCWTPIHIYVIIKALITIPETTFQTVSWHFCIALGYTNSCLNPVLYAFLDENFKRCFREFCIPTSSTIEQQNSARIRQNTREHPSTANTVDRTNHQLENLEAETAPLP

Homo sapiens = species: Homo sapiens; assay: Selectivity index, ratio of Ki for human DOR to Ki for human MOR by radioligand displacement assay
Summary of the method: (§2)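 Membranes (20 μg) from HEK293 cells stably expressing μ- or δ-OR incubated with [3H]diprenorphine (3.75 nM) for 45 min at 30 °C in 50 mM Tris-HCl pH 7.5, 100 mM NaCl, 10 mM MgCl2. Nonspecific binding defined with 10 μM naloxone. Bound ligand collected by GF/C filtration and counted by liquid scintillation.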

Mu-type opioid receptor [3] = molecular target: T1, Mu-type opioid receptor; assay: Displacement of [3H]diprenorphine from human MOR expressed in HEK293 cell membrane by liquid scintillation counting; assay type: cell membranes; summary of the method: as §2
Mu-type opioid receptor [4] = molecular target: T1, Mu-type opioid receptor; assay: Agonist activity at human MOR expressed in HEK293 cell membrane assessed as inhibition of forskolin-induced cAMP accumulation by liquid scintillation counting relative to control; assay type: functional, cell membranes
Mu-type opioid receptor [5] = molecular target: T1, Mu-type opioid receptor; assay: Agonist activity at human MOR expressed in HEK293 cell membrane assessed as inhibition of forskolin-induced cAMP accumulation by liquid scintillation counting; assay type: functional, cell membranes
Summary of the method: (§3)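 HEK293 cells stably expressing the μ- or δ-opioid receptor, prelabelled for 24 h with [3H]adenine. Cells treated with ligand (10 fM to 10 μM or 1 pM to 10 μM) plus 50 μM forskolin for 30 min at 37 °C. Read-out is [3H]cAMP over total [3H]adenine nucleotides by scintillation counting, given as percent of forskolin-stimulated accumulation.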

[6] = molecular target: T2, Opioid receptors; mu and delta (Mus musculus, UniProt P42866+P32300); assay: Agonist activity at MOR/DOR in NMRI mouse frontal cortex assessed as reduction in spinal cord network activity by electrophysiology assay; assay type: functional, tissue-based
Summary of the method: (§4)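 Primary neuronal networks from frontal cortex or spinal cord grown on microelectrode array neurochips for 4 weeks to 3 months. Accumulating concentrations from 1 fM to 100 μM (nine steps), each recorded for 1 h at 37 °C, pH 7.4. Spike rate and burst duration taken from the last 30 min stable phase in 60 s bins. EC50 obtained by logistic dose-response fitting.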

[7] = molecular target: Delta-type opioid receptor (Rattus norvegicus, UniProt P33533); assay: Displacement of [3H]deltorphin2 from DOR in rat brain homogenates by liquid scintillation counting; assay type: tissue-based
Delta-type opioid receptor (Rattus norvegicus, UniProt P33533), sequence (P33533 whole entry): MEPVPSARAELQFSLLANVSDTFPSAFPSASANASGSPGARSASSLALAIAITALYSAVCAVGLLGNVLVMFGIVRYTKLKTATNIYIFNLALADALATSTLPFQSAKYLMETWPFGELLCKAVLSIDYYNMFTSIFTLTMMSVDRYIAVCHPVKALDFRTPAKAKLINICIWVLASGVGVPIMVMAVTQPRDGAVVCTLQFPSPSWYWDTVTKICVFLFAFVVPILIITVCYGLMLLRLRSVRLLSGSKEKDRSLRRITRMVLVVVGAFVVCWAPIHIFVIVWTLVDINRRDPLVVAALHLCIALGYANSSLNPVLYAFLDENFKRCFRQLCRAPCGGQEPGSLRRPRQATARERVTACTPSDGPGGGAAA

[8] = molecular target: Kappa-type opioid receptor (Homo sapiens, UniProt P41145); assay: Displacement of [3H]diprenorphine from human KOR expressed in HEK293 cell membrane by liquid scintillation counting; assay type: cell membranes
Kappa-type opioid receptor, sequence (P41145 whole entry): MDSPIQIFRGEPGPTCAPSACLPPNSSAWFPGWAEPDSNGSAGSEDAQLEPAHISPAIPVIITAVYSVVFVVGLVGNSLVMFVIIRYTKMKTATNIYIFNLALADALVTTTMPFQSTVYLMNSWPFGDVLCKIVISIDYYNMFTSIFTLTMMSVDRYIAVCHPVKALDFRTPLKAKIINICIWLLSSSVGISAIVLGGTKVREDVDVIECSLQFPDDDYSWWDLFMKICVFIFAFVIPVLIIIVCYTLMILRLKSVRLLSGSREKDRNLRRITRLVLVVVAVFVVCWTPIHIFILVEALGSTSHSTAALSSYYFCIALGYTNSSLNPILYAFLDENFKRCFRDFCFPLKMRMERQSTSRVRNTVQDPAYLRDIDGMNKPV

[9] = molecular target: T3, Delta-type opioid receptor (Homo sapiens, UniProt P41143); assay: Agonist activity at human DOR expressed in HEK293 cells assessed as stimulation of ERK1/2 phosphorylation at 1 uM after 2 mins by Western blotting; assay type: functional, cell-based; summary of the method: as §1
T3 sequence (P41143 whole entry): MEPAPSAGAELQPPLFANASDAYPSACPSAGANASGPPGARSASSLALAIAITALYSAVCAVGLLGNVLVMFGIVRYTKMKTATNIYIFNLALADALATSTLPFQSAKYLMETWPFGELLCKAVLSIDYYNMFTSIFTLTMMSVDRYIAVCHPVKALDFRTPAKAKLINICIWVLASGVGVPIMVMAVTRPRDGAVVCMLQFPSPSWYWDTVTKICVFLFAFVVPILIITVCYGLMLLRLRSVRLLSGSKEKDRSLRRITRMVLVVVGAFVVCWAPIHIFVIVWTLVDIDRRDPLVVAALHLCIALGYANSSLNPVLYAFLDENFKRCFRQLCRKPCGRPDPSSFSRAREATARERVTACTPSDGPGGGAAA

[10] = molecular target: T2, Opioid receptors; mu and delta; assay: Agonist activity at MOR/DOR in NMRI mouse spinal cord assessed as reduction in spinal cord network activity by electrophysiology assay; assay type: functional; summary of the method: as §4
Mu-type opioid receptor [11] = molecular target: Mu-type opioid receptor (Rattus norvegicus, UniProt P33535); assay: Displacement of [3H]naloxone from MOR in rat brain homogenates by liquid scintillation counting; assay type: tissue-based
Mu-type opioid receptor (Rattus norvegicus, UniProt P33535), sequence (P33535 whole entry): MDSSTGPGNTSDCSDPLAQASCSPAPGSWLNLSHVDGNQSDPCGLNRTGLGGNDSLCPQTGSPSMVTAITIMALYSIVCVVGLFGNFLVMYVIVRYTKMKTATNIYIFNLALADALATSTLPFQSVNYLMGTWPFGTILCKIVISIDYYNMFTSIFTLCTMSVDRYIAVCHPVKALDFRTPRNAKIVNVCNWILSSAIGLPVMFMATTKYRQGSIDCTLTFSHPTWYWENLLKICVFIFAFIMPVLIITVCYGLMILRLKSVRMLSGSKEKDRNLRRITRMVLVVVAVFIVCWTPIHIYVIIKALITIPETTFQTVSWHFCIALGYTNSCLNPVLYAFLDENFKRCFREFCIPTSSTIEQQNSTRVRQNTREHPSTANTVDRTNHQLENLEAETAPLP

[12] = molecular target: T3, Delta-type opioid receptor; assay: Displacement of [3H]diprenorphine from human DOR expressed in HEK293 cell membrane by liquid scintillation counting; assay type: cell membranes; summary of the method: as §2
[13] = molecular target: T3, Delta-type opioid receptor; assay: Agonist activity at human DOR expressed in HEK293 cell membrane assessed as inhibition of forskolin-induced cAMP accumulation by liquid scintillation counting relative to control; assay type: functional, cell membranes
Rattus norvegicus = species: Rattus norvegicus; assay: Selectivity index, ratio of EC50 for rat brain DOR to EC50 for rat brain MOR by cAMP accumulation assay
Mu-type opioid receptor [14] = molecular target: T1, Mu-type opioid receptor; assay: Agonist activity at human MOR expressed in HEK293 cells assessed as stimulation of ERK1/2 phosphorylation at 1 uM after 2 mins by Western blotting; assay type: functional, cell-based; summary of the method: as §1
[15] = molecular target: T3, Delta-type opioid receptor; assay: Agonist activity at human DOR expressed in HEK293 cell membrane assessed as inhibition of forskolin-induced cAMP accumulation by liquid scintillation counting; assay type: functional, cell membranes; summary of the method: as §3

With `C[C@H](C(=O)N[C@H]1Cc2ccccc2CN(CC(N)=O)C1=O)N1Cc2cc(O)ccc2C[C@H](N)C1=O` as the molecule, how does the Activity (Mu-type opioid receptor [1]) read?
The Activity was “Active”.

What about the Activity [2] of the same molecule?
Its Activity is 14%.

And the Ratio Ki (Homo sapiens)?
Its Ratio Ki is 0.059.

What about the Ki (Mu-type opioid receptor [3]) of the same molecule?
The Ki was 2.7 µM.

And the Emax (Mu-type opioid receptor [4])?
Its Emax is 78%.

What about the EC50 (Mu-type opioid receptor [5]) of the same molecule?
Its EC50 is 5.17 nM.

And the EC50 [6]?
The EC50 was 5.67 ×10⁻⁷ M.

And the IC50 [7]?
Its IC50 is 0.0178 µM.

And the Ki [8]?
Its Ki is greater than 1000 µM.

What about the Activity [9] of the same molecule?
Its Activity is “Active”.

And the EC50 [10]?
The EC50 was 6.7 nM.

What about the IC50 (Mu-type opioid receptor [11]) of the same molecule?
The IC50 was 0.0208 µM.

What about the Ki [12] of the same molecule?
Its Ki is 0.16 µM.

And the Emax [13]?
Its Emax is 79%.

Which Ratio EC50 (Rattus norvegicus) does the source give for `Cc1cc(O)cc(C)c1C[C@H](N)C(=O)N[C@H](C)C(=O)N[C@H]1Cc2ccccc2CN(CC(N)=O)C1=O` here?
The Ratio EC50 was 2.04.

And the Ratio Ki (Homo sapiens)?
Its Ratio Ki is 0.106.

And the Ki (Mu-type opioid receptor [3])?
Its Ki is 0.17 µM.

What about the Emax (Mu-type opioid receptor [4]) of the same molecule?
Its Emax is 78%.

What about the Activity (Mu-type opioid receptor [14]) of the same molecule?
Its Activity is “Active”.

What about the EC50 (Mu-type opioid receptor [5]) of the same molecule?
Its EC50 is 0.0832 nM.

And the EC50 [15]?
Its EC50 is 0.17 nM.

And the Ki [8]?
The Ki was greater than 1000 µM.

What about the Activity [9] of the same molecule?
The Activity was “Active”.

What about the Ki [12] of the same molecule?
Its Ki is 0.018 µM.

What about the Emax [13] of the same molecule?
The Emax was 66%.

How did the Activity (Mu-type opioid receptor [1]) turn out when `Cc1cc(O)cc(C)c1C[C@H](N)C(=O)N(C)[C@H](C)C(=O)N[C@H]1Cc2ccccc2CN(CC(N)=O)C1=O` was run?
Its Activity is “Active”.

What about the Ratio EC50 (Rattus norvegicus) of the same molecule?
Its Ratio EC50 is 9.2.

What about the Activity [2] of the same molecule?
Its Activity is 21%.

And the Ratio Ki (Homo sapiens)?
Its Ratio Ki is 0.34.

What about the Ki (Mu-type opioid receptor [3]) of the same molecule?
Its Ki is 0.0148 µM.

What about the Emax (Mu-type opioid receptor [4]) of the same molecule?
Its Emax is 72%.

What about the EC50 (Mu-type opioid receptor [5]) of the same molecule?
Its EC50 is 0.00174 nM.

And the EC50 [15]?
The EC50 was 0.016 nM.

What about the EC50 [6] of the same molecule?
The EC50 was 1.61 ×10⁻¹⁵ M.

And the IC50 [7]?
The IC50 was 0.00095 µM.

What about the Ki [8] of the same molecule?
The Ki was greater than 1000 µM.

What about the Activity [9] of the same molecule?
Its Activity is “Active”.

And the EC50 [10]?
The EC50 was 1.3 nM.

What about the IC50 (Mu-type opioid receptor [11]) of the same molecule?
The IC50 was 0.00095 µM.

And the Ki [12]?
Its Ki is 0.005 µM.

And the Emax [13]?
The Emax was 61%.

Which results are given for `Cc1cc(O)cc(C)c1C[C@H](N)C(=O)N(C)[C@H](C)C(=O)N[C@@H](Cc1ccccc1)C(=O)N(C)CC(N)=O` (H-[Dmt][dNMeA]F[Sar]-NH2)?
Ratio EC50 (Rattus norvegicus): 55700; Activity [2]: 1%; Ratio Ki (Homo sapiens): 2.2; Ki (Mu-type opioid receptor [3]): 0.06 µM; Emax (Mu-type opioid receptor [4]): 71%; Activity (Mu-type opioid receptor [14]): Active; EC50 (Mu-type opioid receptor [5]): 0.079 nM; EC50 [15]: 4400 nM; EC50 [6]: 1.29 ×10⁻¹³ M; IC50 [7]: 0.0049 µM; Ki [8]: > 1000 µM; Activity [9]: Active; EC50 [10]: 2.87 ×10⁻¹⁰ M; IC50 (Mu-type opioid receptor [11]): 0.0003 µM; Ki [12]: 0.13 µM; Emax [13]: 72%

What does the source list for `C[C@H](C(=O)N[C@@H](Cc1ccccc1)C(=O)N(C)CC(N)=O)N(C)C(=O)[C@@H](N)Cc1ccc(O)cc1` (H-Y[dNMeA]F[Sar]-NH2)?
Ratio EC50 (Rattus norvegicus): 293; Activity [2]: 3%; Ki (Mu-type opioid receptor [3]): 1.1 µM; Emax (Mu-type opioid receptor [4]): 77%; Activity (Mu-type opioid receptor [14]): Active; EC50 (Mu-type opioid receptor [5]): 3.28 nM; EC50 [15]: 960 nM; EC50 [6]: 5 ×10⁻¹² M; IC50 [7]: 0.0071 µM; Ki [8]: > 1000 µM; Activity [9]: Active; EC50 [10]: 1060 nM; IC50 (Mu-type opioid receptor [11]): 0.0281 µM; Ki [12]: > 10 µM; Emax [13]: 74%
